The source of these data is paper PMC12080315 (Chemistry (Weinheim an Der Bergstrasse, Germany), 2025).

One assay deals with recombinant GGTase I (Homo sapiens, UniProt P49354+P53609). The experiment in a line: Fluorescent in vitro GGTase I inhibition assay. It is filed as biochemical. The method, boiled down:
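Recombinant GGTase I (25–37 nM) was run with dansyl-labelled K-Ras C-terminal peptide (1 µM) and test compound at 0–500 µM. GGPP was diluted to a 110 µM working stock before use. Buffer was 50 mM Tris-HCl pH 7.5 with MgCl2, ZnCl2, dodecyl maltoside and DTT, at 37 °C. Fluorescence kinetics (ex 340/em 520 nm) were recorded over 5 min. n = 3, SEM.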

Another assay addresses recombinant FTase (Homo sapiens, UniProt P49354+P49356). Kind of assay: Fluorescent in vitro FTase inhibition assay. It is filed as biochemical. The conditions noted are these: for selectivity for FTase over GGTase I: ratio of K i values GGTase I / FTase. In a few lines:
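Recombinant FTase (25–37 nM) was reacted with dansyl-labelled K-Ras4B C-terminal peptide (1 µM) and FPP (5 µM), with test compound at 0–500 µM. Enzyme, substrates and compound were spotted separately, then buffer was added to start the reaction. Fluorescence (ex 340/em 520 nm) was followed for 5 min. n = 3, SEM.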

In another assay the test system is K‐Ras prenylation. The experiment in a line: Gel-shift assay. The format is cell-based, human. The conditions noted are these: MiaPaca‐2 cells, 48 hours, 30 and 100 µM. The method, boiled down:
(§1)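 MiaPaCa2 cells were grown in DMEM with 10% heat-inactivated FBS and 1% penicillin-streptomycin. They were treated 48 h with vehicle or test compound at 30 and 100 µM; the positive control, a dual FTase/GGTase I inhibitor, was used at 10 and 30 µM. Cells were PBS-washed and lysed with protease and phosphatase inhibitors. Lysates ran on 4–20% SDS-PAGE gel-shift blots, probed with anti-K-Ras or anti-Rap1A+B, plus anti-vinculin.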

In the next assay the test system is MiaPaCa2 cells. Kind of assay: Antiproliferative activity, trypan blue cell viability assay. It is filed as cell-based, human. The conditions noted are these: for IC50: Homo sapiens, MIA PaCa-2, 72 h, read-out: IC50, antiproliferation activity. The method, boiled down: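 MiaPaCa2 cells (K-Ras G12C) seeded at 1×10³ cells/well and left overnight at 37 °C, 5% CO2. Next day they were given various concentrations of test compound and incubated 72 h at 37 °C, 5% CO2. A trypan blue assay followed, […]. Sotorasib served as positive control. n = 3, mean ± SEM.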

A further assay has as its system Rap1 geranylgeranylation. The experiment in a line: Gel-shift assay. The conditions noted are these: MiaPaca‐2 cells, 48 hours, 30 and 100 µM. It is filed as cell-based, human. In a few lines: as §1

“Also recorded” adds a separate entry of the source. Where only a bound is given, the exact number is not on record here.

Sequence of recombinant GGTase I (P53609 whole entry, one chain of several): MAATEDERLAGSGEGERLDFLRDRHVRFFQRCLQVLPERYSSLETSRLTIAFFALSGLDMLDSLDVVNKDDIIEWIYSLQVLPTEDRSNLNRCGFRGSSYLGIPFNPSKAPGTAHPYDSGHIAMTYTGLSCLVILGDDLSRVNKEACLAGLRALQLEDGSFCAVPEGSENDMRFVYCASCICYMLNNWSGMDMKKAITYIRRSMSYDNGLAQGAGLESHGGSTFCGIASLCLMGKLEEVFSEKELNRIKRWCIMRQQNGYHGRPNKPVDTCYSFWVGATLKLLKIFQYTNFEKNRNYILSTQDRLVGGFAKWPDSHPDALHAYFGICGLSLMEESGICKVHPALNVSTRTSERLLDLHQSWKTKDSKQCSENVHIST
Sequence of recombinant FTase (P49356 whole entry, one chain of several): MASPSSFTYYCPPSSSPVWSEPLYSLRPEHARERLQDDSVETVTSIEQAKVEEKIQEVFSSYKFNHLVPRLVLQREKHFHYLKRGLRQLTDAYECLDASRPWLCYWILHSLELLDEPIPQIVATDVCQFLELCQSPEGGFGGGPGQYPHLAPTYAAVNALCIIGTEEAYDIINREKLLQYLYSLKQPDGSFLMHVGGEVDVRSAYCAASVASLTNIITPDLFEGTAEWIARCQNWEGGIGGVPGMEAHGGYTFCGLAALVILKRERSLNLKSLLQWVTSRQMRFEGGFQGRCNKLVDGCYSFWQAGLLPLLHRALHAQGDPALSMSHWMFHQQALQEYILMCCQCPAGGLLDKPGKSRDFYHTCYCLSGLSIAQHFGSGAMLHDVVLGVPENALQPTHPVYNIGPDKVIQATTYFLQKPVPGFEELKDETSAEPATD

The term Ki denotes a measure of affinity in units of concentration, obtained from inhibition or displacement. As to `CSCC[C@H](NC(=O)NC1(c2ccccc2)CCN(Cc2cnc[nH]2)CC1)C(=O)O` [Compound 1, ((1‐((1H‐Imidazol‐5‐yl)methyl)‐4‐phenylpiperidin‐4‐yl)carbamoyl)‐L‐methionine], the IC50 at recombinant GGTase I is over 500000 nM. Besides, the Ki on recombinant FTase was found to be 790 ± 45 nM.

Take `COC(=O)[C@H](CCSC)NC(=O)NC1(c2ccccc2)CCN(Cc2cncn2Cc2ccc(N=[N+]=[N-])cc2)CC1` [Compound 2, Methyl ((1‐((1‐(4‐azidobenzyl)‐1H‐imidazol‐5‐yl)methyl)‐4‐phenylpiperidin‐4‐yl)carbamoyl)‐L‐methioninate]: the “inhibition of prenylation (processing) of K‐Ras in cells” value in the assay with K‐Ras prenylation was “able to inhibit; also recorded: inhibit the processing”. For the same molecule, the IC50 in the assay with MiaPaCa2 cells was in the range of 100 to 1000 nM. For the same molecule, the “IC50 relative to that of sotorasib” value in the assay on MiaPaCa2 cells (MiaPaCa2 cells, 72 hours) is “approximately 10 fold”. For the same molecule, the “inhibition of geranylgeranylation (processing) of Rap1 in cells” value (from here on “inhibition of geranylgeranylation”) in the assay with Rap1 geranylgeranylation is given as “inhibited; also recorded: inhibit the processing”.

For the molecule `CSCC[C@H](NC(=O)NC1(c2ccccc2)CCN(Cc2cncn2Cc2ccc(N=[N+]=[N-])cc2)CC1)C(=O)O` [Compound 3, ((1‐((1‐(4‐Azidobenzyl)‐1H‐imidazol‐5‐yl)methyl)‐4‐phenylpiperidin‐4‐yl)carbamoyl)‐L‐methionine], on recombinant GGTase I, the IC50 is 6480 nM and the inhibition constant (Ki) was 210 nM. For the same molecule, on recombinant FTase, the IC50 was 350 nM, the Ki was determined as 2.1 ± 0.5 nM and the “selectivity for FTase over GGTase I” value stood at 100 fold. Further, the “increase in potency for FTase compared to 1” value on recombinant FTase (ratio of K i values) was 376 fold.

For the molecule `COC(=O)[C@H](CCSC)NC(=O)NC1(c2ccccc2)CCN(Cc2cncn2Cc2ccc(-n3cc(COCCCCCCNC(=O)c4ccc(N)cc4)nn3)cc2)CC1` [Compound 4c, Methyl ((1‐((1‐(4‐(4‐(((6‐(4‐aminobenzamido)hexyl)oxy)methyl)‐1H‐1,2,3‐triazol‐1‐yl)benzyl)‐1H‐imidazol‐5‐yl)methyl)‐4‐phenylpiperidin‐4‐yl)carbamoyl)‐L‐methioninate], the “inhibition of prenylation (processing) of K‐Ras in cells” value with K‐Ras prenylation was “able to inhibit; also recorded: inhibit the processing; also recorded: disrupt the processing”. In addition, the “inhibition of geranylgeranylation” value in the assay on Rap1 geranylgeranylation is reported as “inhibited; also recorded: more potent than 2; also recorded: inhibit the processing; also recorded: disrupt the processing”.

Take `COC(=O)[C@H](CCSC)NC(=O)NC1(c2ccccc2)CCN(Cc2cncn2Cc2ccc(-n3cc(COCCCCCCNC(=O)c4ccc(NC(=N)N)cc4)nn3)cc2)CC1` [Compound 4d, Methyl ((1‐((1‐(4‐(4‐(((6‐(4‐guanidinobenzamido)hexyl)oxy)methyl)‐1H‐1,2,3‐triazol‐1‐yl)benzyl)‐1H‐imidazol‐5‐yl)methyl)‐4‐phenylpiperidin‐4‐yl)carbamoyl)‐L‐methioninate]: in the assay with Rap1 geranylgeranylation, the “inhibition of geranylgeranylation” value is reported as “did not inhibit”.

Regarding `COC(=O)[C@H](CCSC)NC(=O)NC1(c2ccccc2)CCN(Cc2cncn2Cc2ccc(-n3cc(COCCCCCCNC(=O)c4ccc(C(=N)N)cc4)nn3)cc2)CC1` [Compound 4e, Methyl ((1‐((1‐(4‐(4‐(((6‐(4‐carbamimidoylbenzamido)hexyl)oxy)methyl)‐1H‐1,2,3‐triazol‐1‐yl)benzyl)‐1H‐imidazol‐5‐yl)methyl)‐4‐phenylpiperidin‐4‐yl)carbamoyl)‐L‐methioninate], the “inhibition of geranylgeranylation” value in the assay on Rap1 geranylgeranylation is given as “did not inhibit”.

For `CSCC[C@H](NC(=O)NC1(c2ccccc2)CCN(Cc2cncn2Cc2ccc(-n3cc(COCCCCCCNC(=N)N)nn3)cc2)CC1)C(=O)O` [Compound 5a, ((1‐((1‐(4‐(4‐(((6‐Guanidinohexyl)oxy)methyl)‐1H‐1,2,3‐triazol‐1‐yl)benzyl)‐1H‐imidazol‐5‐yl)methyl)‐4‐phenylpiperidin‐4‐yl)carbamoyl)‐L‐methionine], on recombinant GGTase I, the IC50 was 7840 nM and the Ki worked out at 250 ± 50 nM. Besides, at recombinant FTase, the IC50 is 290 nM, the Ki is 1.7 ± 0.5 nM and the “selectivity for FTase over GGTase I” value was determined as 147 fold.

As to `CSCC[C@H](NC(=O)NC1(c2ccccc2)CCN(Cc2cncn2Cc2ccc(-n3cc(COCCCCCCN)nn3)cc2)CC1)C(=O)O` [Compound 5b, ((1‐((1‐(4‐(4‐(((6‐Aminohexyl)oxy)methyl)‐1H‐1,2,3‐triazol‐1‐yl)benzyl)‐1H‐imidazol‐5‐yl)methyl)‐4‐phenylpiperidin‐4‐yl)carbamoyl)‐L‐methionine], at recombinant GGTase I, the IC50 is 2400 nM and the Ki is 77 ± 51 nM. For the same molecule, on recombinant FTase, the IC50 was 630 nM, the inhibition constant Ki came out at 3.8 ± 1.1 nM and the “selectivity for FTase over GGTase I” value was 20 fold.

As for `CSCC[C@H](NC(=O)NC1(c2ccccc2)CCN(Cc2cncn2Cc2ccc(-n3cc(COCCCCCCNC(=O)c4ccc(N)cc4)nn3)cc2)CC1)C(=O)O` [Compound 5c, ((1‐((1‐(4‐(4‐(((6‐(4‐Aminobenzamido)hexyl)oxy)methyl)‐1H‐1,2,3‐triazol‐1‐yl)benzyl)‐1H‐imidazol‐5‐yl)methyl)‐4‐phenylpiperidin‐4‐yl)carbamoyl)‐L‐methionine], the IC50 is 90 nM on recombinant GGTase I and 752 nM at recombinant FTase. In addition, the values for the Ki at recombinant GGTase I and on recombinant FTase were 2.9 ± 0.7 nM and 4.6 ± 0.08 nM, respectively.

`CSCC[C@H](NC(=O)NC1(c2ccccc2)CCN(Cc2cncn2Cc2ccc(-n3cc(COCCCCCCNC(=O)c4ccc(NC(=N)N)cc4)nn3)cc2)CC1)C(=O)O` [Compound 5d, ((1‐((1‐(4‐(4‐(((6‐(4‐Guanidinobenzamido)hexyl)oxy)methyl)‐1H‐1,2,3‐triazol‐1‐yl)benzyl)‐1H‐imidazol‐5‐yl)methyl)‐4‐phenylpiperidin‐4‐yl)carbamoyl)‐L‐methionine]: the IC50 at recombinant GGTase I was 96 nM; at recombinant FTase it was 300 nM. Moreover, the figures for the Ki at recombinant GGTase I and on recombinant FTase were 3.1 ± 0.5 nM and 1.8 ± 0.4 nM, respectively.

As for `CSCC[C@H](NC(=O)NC1(c2ccccc2)CCN(Cc2cncn2Cc2ccc(-n3cc(COCCCCCCNC(=O)c4ccc(C(=N)N)cc4)nn3)cc2)CC1)C(=O)O` [Compound 5e, ((1‐((1‐(4‐(4‐(((6‐(4‐Carbamimidoylbenzamido)hexyl)oxy)methyl)‐1H‐1,2,3‐triazol‐1‐yl)benzyl)‐1H‐imidazol‐5‐yl)methyl)‐4‐phenylpiperidin‐4‐yl)carbamoyl)‐L‐methionine], the IC50 was 530 nM at recombinant GGTase I and 330 nM at recombinant FTase. In addition, the Ki on recombinant GGTase I was 17 ± 5 nM; at recombinant FTase it was 2 ± 0.2 nM.

For `C#CCOCCCCCCNC(=N)N` [Compound 12, 1‐(6‐(Prop‐2‐yn‐1‐yloxy)hexyl)guanidine], the IC50 at recombinant FTase was over 500000 nM.

Consider `C#CCOCCCCCCNC(=O)c1ccc(C(=N)N)cc1` [Compound 13, 4‐Carbamimidoyl‐N‐(6‐(prop‐2‐yn‐1‐yloxy)hexyl)benzamide], for which the IC50 at recombinant GGTase I and at recombinant FTase was over 500000 nM throughout. Besides, the “antiproliferative activity (result in words)” value with MiaPaCa2 cells (MiaPaCa2 cells, 72 hours, trypan blue assay) was “inactive”.

For the molecule `C=CC(=O)N1CCN(c2nc(=O)n(-c3c(C)ccnc3C(C)C)c3nc(-c4c(O)cccc4F)c(F)cc23)[C@@H](C)C1` [sotorasib, reference compound], the IC50 in the assay with MiaPaCa2 cells was in the range of 10 to 100 nM.
